Test results from ChEMBL document CHEMBL3779886, “Cassane Diterpenoids from the Pericarps of Caesalpinia bonduc” (J Nat Prod, 2016).
The source made the active and inactive calls.

Assays:
Format in all cases: functional, cell-based
SH-SY5Y [1] = experiment: Neuroprotective activity against H2O2-induced toxicity in human SH-SY5Y cells assessed as cell viability at 1 to 10 uM pretreated for 2 hrs followed by H2O2 addition measured after 24 hrs by MTT assay
Summary of the method: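 High-passage SH-SY5Y cells (ATCC), 37 °C, 5% CO2. Pretreatment for 2 h with compound at 1 or 10 μM, or N-acetylcysteine 300 μM, then 100 μM H2O2 for 24 h. Viability by MTT (0.5 mg/mL final, 4 h, 37 °C), DMSO solubilization, absorbance 490 nm. Means ± SD, one-way ANOVA, p < 0.05.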

SH-SY5Y [2] = experiment: Neuroprotective activity against OGD-induced toxicity in human SH-SY5Y cells assessed as cell viability at 1 to 10 uM pretreated for 2 hrs followed by OGD induction for 1 hr measured after 24 hrs by MTT assay
Summary of the method: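 SH-SY5Y cells (high passage, ATCC) kept at 37 °C, 5% CO2. Pretreated with compound for 2 h, then OGD exposure (1 mg/mL as printed) for 1 h, followed by 24 h normal culture. Glucose-fed cells under normal conditions served as controls. MTT 0.5 mg/mL final, 4 h, 37 °C; DMSO; A490. Means ± SD, one-way ANOVA.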

SH-SY5Y [3] = experiment: Neuroprotective activity against amyloid beta(25 to 35)-induced toxicity in human SH-SY5Y cells assessed as cell viability at 1 to 10 uM pretreated for 2 hrs followed by protein addition measured after 24 hrs by MTT assay
Summary of the method: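 Cells: high-passage SH-SY5Y (ATCC), 37 °C, 5% CO2. 2 h pretreatment with compound at 1 or 10 μM, or EGCG 10 μM, then 10 μM Aβ25−35 for 24 h with compound still present. MTT at 0.5 mg/mL final for 4 h, 37 °C; DMSO dissolution; read at 490 nm. Means ± SD, one-way ANOVA, p < 0.05.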

Measured: Activity

COC(=O)[C@@H]1c2ccoc2C[C@H]2[C@H]1[C@@H](O)[C@H](OC(C)=O)[C@@]1(O)C(C)(C)CC[C@H](O)[C@]21C
inactive: all assays above

COC(=O)[C@@H]1c2ccoc2C[C@H]2[C@H]1[C@@H](OC(C)=O)[C@H](O)[C@@]1(O)C(C)(C)CCC(=O)[C@]21C
inactive: all assays above

C=C1c2ccoc2C[C@H]2[C@H]1[C@@H](OC(C)=O)[C@H](OC(C)=O)[C@@]1(O)C(C)(C)CCC(=O)[C@]21C
inactive: all assays above

C=C1c2ccoc2C[C@H]2[C@H]1CC[C@@]1(O)C(C)(C)[C@H](OC(C)=O)[C@H](OC(C)=O)[C@H](OC(C)=O)[C@]21C
inactive: all assays above

COC(=O)[C@@H]1c2ccoc2C[C@H]2[C@H]1[C@@H](OC(C)=O)[C@H](OC(C)=O)[C@@]1(O)C(C)(C)CC[C@H](O)[C@]21C
inactive: all assays above

CC(=O)O[C@@H]1[C@@H]2[C@H](Cc3occc3[C@@]2(C)O)[C@@]2(C)[C@@H](OC(C)=O)CC(C)=C(C)[C@]2(O)[C@H]1OC(C)=O
inactive: all assays above

COC(=O)[C@@H]1c2ccoc2C[C@H]2[C@H]1[C@@H](O)[C@H](OC(C)=O)[C@@]1(O)C(C)(C)CCC(=O)[C@]21C
inactive: all assays above

CC(=O)O[C@@H]1[C@@H]2[C@H](Cc3occc3[C@@]2(C)O)[C@@]2(C)[C@@H](OC(C)=O)C[C@H](C)[C@@]3(C)O[C@@]23[C@H]1OC(C)=O
inactive: all assays above

COC(=O)[C@@H]1c2ccoc2C[C@H]2[C@H]1[C@@H](OC(C)=O)[C@H](OC(C)=O)[C@@]1(O)C(C)(C)CCC[C@]21C
inactive: all assays above
